The results in this text go back to ChEMBL document CHEMBL4699407, “Isoquinoline thiosemicarbazone displays potent anticancer activity with in vivo efficacy against aggressive leukemias” (RSC Med Chem, 2020).

Assay [1] relates to MIA PaCa-2. The experiment in a line: Induction of ROS generation in human MIA PaCa-2 cells at 25 nM in presence of Cu2+ incubated for 24 hrs by CM-H2DCFDA staining based flow cytometry analysis. It counts as functional, cell-based. A digest of the protocol: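 Treated with 25 nM compound ± 20 μM Cu(II) for 24 h. Cells loaded with 5 μM CM-H2DCFDA for 30 min, spun at 450g for 4 min, and returned to medium containing compound and/or Cu(II) for 30 min. Then spun, resuspended in PBS and read by flow cytometry as mean fluorescence intensity. Mean ± SD, n = 2, Student t-test.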

In assay [2] the test system is MIA PaCa-2. Description: Induction of DNA damage in human MIA PaCa-2 cells assessed as increase in pH2A.X phosphorylation at 10 nM in presence of Cu2+ incubated for 48 hrs by immunoblot assay. It counts as functional, cell-based. A digest of the protocol:
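Treated with 10 nM compound plus 20 μM Cu(II). Lysed in RIPA buffer with protease and phosphatase inhibitors, then sonicated and centrifuged at 20 000g, 4 °C. Protein measured by micro BCA, and equal amounts run on bis-tris gels. Primary antibodies in 5% BSA/TBST; HRP-linked anti-rabbit or anti-mouse secondaries at 1:2500. Chemiluminescent detection on film; representative blot.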
Background: Immunoblotting shows a protein as a band on a membrane.

In assay [3] the test system is BXPC-3. The experiment in a line: Cytotoxicity against human BXPC-3 cells assessed as reduction in cell viability in presence of Cu2+ incubated for 72 hrs by cell titer-glo luminescent cell viability assay. The conditions noted are these: BXPC-3, 72 h. It counts as functional, cell-based. A digest of the protocol: (§1)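 Cells were grown in DMEM or RPMI with 10% FBS, without antibiotics, at 37 °C, 20% O2, 5% CO2. Adherent lines were seeded at 500 cells/well. Serially diluted compound was given with 20 μM Cu(II) (CuCl2) for 72 h; leukemia models received pre-formed 1:1 copper complex. ATP was read by CellTiter-Glo luminescence. IC50 is relative to DMSO-treated cells.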
Background: ATP-based viability assays read luminescence as a measure of living cells.

Assay [4] deals with MIA PaCa-2. Description: Induction of apoptosis in human MIA PaCa-2 cells assessed as increase in necrotic cells at 25 nM in presence of Cu2+ and ATRi incubated for 72 hrs by annexin V and propidium iodide staining based flow cytometry analysis relative to control. It counts as functional. An outline of the steps:
(§2)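 Cells given 25 nM compound with or without 20 μM Cu(II) and/or the ATR inhibitor VE-822 at 250 nM for 72 h. Stained with annexin V-FITC and propidium iodide, then analysed on a five-laser flow cytometer to score viable, early apoptotic, late apoptotic and necrotic fractions against vehicle.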
(Flow cytometry measures light scatter and fluorescence of single cells or particles in a stream.)

Assay [5] in a line: Cytotoxicity against human PaTu 8902 cells assessed as reduction in cell viability in presence of Cu2+ incubated for 72 hrs by cell titer-glo luminescent cell viability assay. It counts as functional, cell-based. The conditions noted are these: PaTu 8902, 72 h. A digest of the protocol: as §1
Assay [6] can be described thus: Cytotoxicity against human SUIT-2 cells assessed as reduction in cell viability in presence of Cu2+ incubated for 72 hrs by cell titer-glo luminescent cell viability assay. The conditions noted are these: SUIT-2, 72 h. It counts as functional, cell-based. A digest of the protocol: as §1
Assay [7] concerns MIA PaCa-2. The experiment in a line: Induction of apoptosis in human MIA PaCa-2 cells assessed as increase in late apoptotic cells at 25 nM incubated for 72 hrs by annexin V and propidium iodide staining based flow cytometry analysis relative to control. It counts as functional. A digest of the protocol:
as §2

In assay [8] the test system is MIA PaCa-2. The experiment in a line: Induction of apoptosis in human MIA PaCa-2 cells assessed as reduction in viable cells at 25 nM in presence of Cu2+ and ATRi incubated for 72 hrs by annexin V and propidium iodide staining based flow cytometry analysis relative to control. It counts as functional. An outline of the steps: as §2
Assay [9] concerns MIA PaCa-2. The experiment in a line: Induction of DNA damage in human MIA PaCa-2 cells assessed as decrease in CTP level at 25 nM in presence of Cu2+ incubated for 48 hrs by LC-MS/MS analysis. It counts as functional, cell-based. A digest of the protocol:
(§3)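 MIAPACA2 cells were given 25 nM compound plus 20 μM Cu(II) for 48 h in glucose-free DMEM with 10% dialyzed FBS and 11 mM [U-13C6]glucose. Nucleotide pools were quantified by LC-MS/MS with multiple reaction monitoring. Mean ± SD, n = 3, two-way ANOVA with Bonferroni correction.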

Assay [10] relates to MIA PaCa-2. The experiment in a line: Induction of apoptosis in human MIA PaCa-2 cells assessed as increase in necrotic cells at 25 nM in presence of ATRi incubated for 72 hrs by annexin V and propidium iodide staining based flow cytometry analysis relative to control. It counts as functional. An outline of the steps: as §2
The test system of assay [11] is Panc203. Description: Cytotoxicity against human Panc203 cells assessed as reduction in cell viability in presence of Cu2+ incubated for 72 hrs by cell titer-glo luminescent cell viability assay. It counts as functional, cell-based. The conditions noted are these: Panc203, 72 h. An outline of the steps: as §1
In assay [12] the test system is MIA PaCa-2. The experiment in a line: Induction of DNA damage in human MIA PaCa-2 cells assessed as decrease in dCTP level at 25 nM in presence of Cu2+ incubated for 48 hrs by LC-MS/MS analysis. It counts as functional, cell-based. A digest of the protocol: (§4)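 Cells in DMEM or RPMI with 10% FBS, 37 °C, 5% CO2. Treated with 25 nM compound plus 20 μM Cu(II) for 48 h. Nucleotide pools quantified by LC-MS/MS with multiple reaction monitoring. Cells were in glucose-free DMEM with 10% dialyzed FBS and 11 mM [U-13C6]glucose for 48 h, and glucose-labeled pools were compared. Mean ± SD, n = 3, two-way ANOVA with Bonferroni correction.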

The subject of assay [13] is MIA PaCa-2. Description: Induction of DNA damage in human MIA PaCa-2 cells assessed as decrease in GTP level at 25 nM in presence of Cu2+ incubated for 48 hrs by LC-MS/MS analysis. It counts as functional, cell-based. A digest of the protocol:
as §3

The subject of assay [14] is MIA PaCa-2. Description: Induction of apoptosis in human MIA PaCa-2 cells assessed as decrease in viable cells at 25 nM in presence of ATRi incubated for 72 hrs by annexin V and propidium iodide staining based flow cytometry analysis relative to control. It counts as functional. An outline of the steps: as §2
The subject of assay [15] is MIA PaCa-2. The experiment in a line: Anti-OXPHOS activity in human MIA PaCa-2 cells assessed as reduction in oxygen consumption rate at 25 nM in presence of Cu2+ incubated for 24 hrs by […]. It counts as functional, cell-based. The conditions noted are these: Mitochondria. A digest of the protocol: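 Cellular Mito Stress Test: cells treated 24 h with 25 nM compound plus 20 μM Cu(II), then incubated in unbuffered DMEM with 25 mM glucose, 1 mM pyruvate and 2 mM glutamine. OCR was read on an XF24 analyzer and normalized per μg protein. It was read at baseline and after serial 1 μM oligomycin, 0.75 μM FCCP, and 1 μM rotenone plus myxothiazol.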

For assay [16], the system named is MIA PaCa-2. The experiment in a line: Induction of DNA damage in human MIA PaCa-2 cells assessed as decrease in UTP level at 25 nM in presence of Cu2+ incubated for 48 hrs by LC-MS/MS analysis. It counts as functional, cell-based. A digest of the protocol: as §4
For assay [17], the system named is MIA PaCa-2. Description: Cytotoxicity against human MIA PaCa2 cells assessed as reduction in cell viability at 25 nM in presence of Cu2+ and 2-DG incubated for 48 hrs by trypan blue assay. It counts as functional, cell-based. A digest of the protocol: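 MIAPACA2 cells were given 25 nM compound plus 20 μM Cu(II), with or without 2-deoxyglucose (2 mM), for 48 h. Viability was read by trypan blue staining on a Vi-Cell counter. Mean ± SD, n = 2, Student t-test.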

The test system of assay [18] is MIA PaCa-2. Description: Induction of apoptosis in human MIA PaCa-2 cells assessed as reduction in viable cells at 25 nM in presence of Cu2+ incubated for 72 hrs by annexin V and propidium iodide staining based flow cytometry analysis relative to control. It counts as functional. A digest of the protocol: as §2
Assay [19] deals with MIA PaCa-2. Description: Induction of apoptosis in human MIA PaCa-2 cells assessed as increase in necrotic cells at 25 nM in presence of Cu2+ incubated for 72 hrs by annexin V and propidium iodide staining based flow cytometry analysis relative to control. It counts as functional. A digest of the protocol:
as §2

One may read the IC50 as the concentration that gives 50% inhibition.

Active and inactive are the calls of the source. No cut-off for these calls is given here.

`CN(C)C(=S)NN=Cc1nccc2cc(F)ccc12`: the outcome in assay [1], in [2], in [15] and in assay [17] was Active. Besides, the half-maximal inhibitory concentration (IC50) in assay [3], in [5], in assay [6] and in assay [11] was 1 nM each time. In addition, the Activity was 4.72% in assay [4]; 0.79% in [7]; 27.8% in assay [8]; 7.34% in [10]; 64.7% in assay [14]; 77.5% in [18]. The Activity in [19] stood at 4.86%. Further, the result in assay [9], in [12], in [13] and in [16] was inactive.
